In ChEMBL document CHEMBL4513216, “Probing the Open Global Health Chemical Diversity Library for Multistage-Active Starting Points for Next-Generation Antimalarials” (ACS Infect Dis, 2020):

Assay: Toxicity liver stage against HepG2, at 10uM
Format: cell-based
Set-up: test concentration 10 uM, cell line HepG2-A16-CD81EGFP
Conditions: human, HepG2-A16-CD81EGFP cells; read-out: INHIBITION
Method in brief: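 Uninfected HepG2-A16-CD81EGFP cells, 3 × 10^3 per well, 1536-well, plated on prespotted compound at 10 μM final, parasite-free screening media added to match infected plates; puromycin 10 μM positive, DMSO 0.5% negative; run in parallel with 48 h PbLuc assay at 37 °C, 5% CO2; viability by CellTiter-Glo luminescence, normalized to controls.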

Structure (SMILES) | cytotoxicity at 10 µM
CNC(=O)C(C)NC(=O)c1cc(COc2ccc(OC)cc2Cl)[nH]n1 (stereo not drawn) | 5.27%
CC(C)N(C)CCCNC(=O)c1cnc(-c2ccccc2)nc1 | -6.13%
O=C(c1ccccc1F)N1CC(c2nc(C3CC3)no2)C1 | -0.478%
CCc1ccc(C(=O)NC[C@H]2CCCN2C(=O)c2ccc(CC)o2)o1 | -5.54%
Cc1cccc(N2CC3(CCN(S(=O)(=O)c4cccs4)C3)CC2=O)c1 (stereo not drawn) | -1.21%
Cc1nn(CCN2CCSCC2)cc1CNCc1ccccn1 | 2.28%
CN1CCN(Cc2ccccc2Cl)CC12CCC(=O)N(CC1CC1)CC2 (stereo not drawn) | -3.94%
Cn1ccc(C(=O)N2CCCCC23CC(=O)N(Cc2ccccc2)C3)n1 (stereo not drawn) | 3.64%
CN1C(=O)CCC12CCCN(Cc1nccs1)C2 (stereo not drawn) | -68.8%
O=c1ccc2c(n1CC1CC1)CCN(c1ncccn1)CC2 | 7.17%
Cc1nccn1[C@@H]1CC[C@@H](NC(=O)CCOc2ccccc2)[C@H]1O | -12.7%
Cc1ncsc1CCN(C)C(=O)c1ncccc1O | -5.43%
O=C1CCCCN1CC(=O)N1CCCC(c2ccccc2)C1 (stereo not drawn) | -1.05%
CNC(=O)C1CCN(c2ncnc3c2CCN(C(=O)C2CC2)C3)C1 (stereo not drawn) | 1.67%
CC(CCN1CCC(n2cc(CCO)nn2)CC1)c1ccccc1 (stereo not drawn) | 3.23%
COc1ccc(-c2nc(C#N)c(N(C)C)o2)cc1OC | -4.91%
COCCN1CCN(CCS(C)(=O)=O)CC1C (stereo not drawn) | -1.22%
Cc1cc(C)c(C(=O)N2CCOC(c3cccs3)C2)c(=O)[nH]1 (stereo not drawn) | -1.29%
COC(=O)c1ccc2c(c1)CCCN2S(=O)(=O)c1cn(C)c(C)n1 | 3.94%
Cc1ccc(C(=O)N2CCCN(Cc3cccs3)CC2)n1C | -0.926%
Cc1cccc2c1cnn2CCCNC(=O)C1CC1 | 5.01%
Cc1nn(C)c2c(N3CCN(C(=O)C4CCC4)CC3)ncnc12 | 1.78%
CC(C)OCCN1CCc2cncnc2C1 | -7.52%

Structure (SMILES) | cytotoxicity at 10 µM
CSc1cccc(CN2CCC(CCC(=O)NCCN(C)C)CC2)c1 | -11.9%
CCC1CN(CCNC(C)=O)CCN1CCOC (stereo not drawn) | -3.09%
CCc1nc(C)c(C(C)N(C)CCc2ccccn2)s1 (stereo not drawn) | -6.51%
COC(=O)c1c(Cl)c(C)nc2onc(C)c12 | -0.895%
Cc1nccn1C1CCCN(C(=O)COCC(F)(F)F)C1 (stereo not drawn) | -12.1%
N#CC1(C(=O)N2CCN(c3nccs3)CC2)CCCCC1 | -8.24%
COc1c(CNC2CCOc3c(F)cccc32)c(C)nn1C (stereo not drawn) | 7.5%
CC(C)C(C(=O)N1CCCN(Cc2cnn(C)c2)CC1)n1cncn1 (stereo not drawn) | -4.52%
CC(O)c1cn(CC2CCN(C(=O)CN(C)C(C)C)CC2)nn1 (stereo not drawn) | -1.58%
Cc1cc(C2CCCN2Cc2cc(=O)n(C)c(=O)n2C)no1 (stereo not drawn) | -20.6%
Cc1sc2nc(CCN)nc(N3CCS(=O)(=O)CC3)c2c1C | -44.1%
Cc1ccc(CN(CCCN2CCOCC2)Cc2cnn(C)c2)o1 | -1.06%
N#CCCN(Cc1ccccn1)C(=O)c1cccc(CN2CCCC2)c1 | 4.93%
CS(=O)(=O)N1CCC2(CC1)CC(NCc1ccccn1)c1ccccc12 (stereo not drawn) | -109%
CS(=O)(=O)N1CC[C@]2(O)CCN(c3cc(C#N)ccn3)C[C@@H]2C1 | 6.36%
CC(C)(C)c1csc(CCNC(=O)C(c2ccccc2)n2cnnn2)n1 (stereo not drawn) | 6.53%
COc1ccc(OCCN(C)C(=O)NC(C)c2nncn2C)cc1 (stereo not drawn) | 1.08%
CN(CC(=O)N1CCCC1Cn1cccn1)Cc1ccccc1 (stereo not drawn) | -2.12%
Cc1noc(C(C)C)c1C(=O)NCc1cccnc1 | 3.93%
Cn1cc(CNC2CCC(O)CC2)c(-c2cc3ccccc3o2)n1 (stereo not drawn) | -48%
CN1CCc2c(C#N)c(NCC3CCCO3)n3cnnc3c2C1 (stereo not drawn) | 4.48%
Cc1nc(CNC(=O)N(C)Cc2cnn(C)c2)cs1 | -14.3%
CCCNC(=O)c1cccc(CNCc2csc(CC)n2)c1 | -10.7%

Structure (SMILES) | cytotoxicity at 10 µM
CC(=O)N1[C@H](Cn2cncn2)C[C@@H]2CN(c3ccc(C)nn3)CC[C@@H]21 | -13.4%
COCCN1CC(C(=O)NCc2ccc(C)s2)CC1=O (stereo not drawn) | 5.27%
O=C1NCC2(CCCN(C(=O)Nc3ccc4occc4c3)CC2)O1 (stereo not drawn) | 2.09%
OCCOCc1n[nH]c2c1CN(Cc1ccccn1)C2 | -112%
COCc1cc(CC2(NCc3ccccc3Cl)COC2)no1 | -9.09%
O=C(O)c1cc(S(=O)(=O)N2CCOc3ccccc32)cc(Cl)c1Cl | -4.36%
CN(Cc1ccco1)C(=O)CN1CCc2ccccc2C1 | -2.19%
COCCCC(=O)NCc1cccc(NC(N)=O)c1 | 0.808%
COc1cccc(CN2CCCCCC2c2sccc2C)c1O (stereo not drawn) | 7.18%
Cn1cccc1C(=O)NS(=O)(=O)c1cnn(-c2ccccc2F)c1 | -7.83%
O=S(=O)(Nc1c(F)cccc1N1CCCC1)c1cncc(F)c1 | 3.22%
CCC(CCNCc1cnc(C2CCC2)s1)N1CCCC1=O (stereo not drawn) | -3.13%
COc1cccc(OCc2nnc3n2N=C(C(C)(C)C)CS3)c1 | 4.4%
CC(NC(=O)Cn1cccn1)c1cccnc1 (stereo not drawn) | 15.9%
Cc1nn(C)c2nc3c(c(C(=O)/N=c4\[nH]nc(C(C)C)s4)c12)CCC3 | -2.25%
COCCCNC(=O)Nc1cccc(Cl)c1-n1cccn1 | 1.13%
CC1CN(CC(=O)NC2CCOCC2)CCN1Cc1nccn1C (stereo not drawn) | -6.57%
O=c1[nH]nc(SCC2CCCO2)n1C1CC1 (stereo not drawn) | 0.0288%
Cc1ncsc1CN1C[C@@H](O)[C@](O)(CNC(=O)c2ccccn2)C1 | -0.973%
Cn1cccc1C(=O)N[C@@H]1CN(CC2CC2)[C@@H]2COC[C@@H]21 | 1.66%
N#Cc1ccc(CCC(=O)N2CCC(CN3CCOCC3)CC2)cc1 | -4.97%
CCn1c(Cn2cncn2)nnc1C1CCN(CCN)CC1 | -0.111%
CCC1c2ccccc2CCN1CCNS(C)(=O)=O (stereo not drawn) | 5.56%

Structure (SMILES) | cytotoxicity at 10 µM
Cn1cc(C2CCCN2C(=O)c2cnc(-c3ncccn3)s2)cn1 (stereo not drawn) | 18.8%
O=C(NCC1CCOC1)c1csc(-c2ccc(F)cc2)n1 (stereo not drawn) | -3.06%
CCN1CCN(C(=O)CCC2CCN(C(C)CSC)CC2)CC1 (stereo not drawn) | -0.0154%
CCS(=O)(=O)N1CCCC2(CCCN2C(=O)c2cn(C)cn2)C1 (stereo not drawn) | 8.16%
COc1ccc(CN2C[C@@H]3CN(CCO)C[C@@H]3C2=O)cc1 | 9.27%
O=c1[nH]c2cn(-c3cccc(Cl)c3)c(=O)n2n1Cc1cccc(F)c1 | 11%
CCC(CC)c1cc(CNC(=O)N2CCC(CO)CC2)on1 | 3.76%
CN(C)c1ccc(C(=O)Nc2ccn(CCc3ccncc3)n2)cn1 | -12.7%
CCn1cc(CN2CCCC(COc3ccc(F)cc3)C2)cn1 (stereo not drawn) | -59.6%
COC(=O)C(c1cc(F)ccc1F)N(C)C(=O)c1cccnc1O (stereo not drawn) | -0.289%
COCCNC(=O)c1ccc2c(=O)n3c(nc2c1)CCCCC3 | 5.53%
COC(C)c1nc(CN2CCNCC2)cs1 (stereo not drawn) | 4.68%
NC(=O)C1CCN(C(=O)CSC2CCCc3ccccc32)CC1 (stereo not drawn) | 1.4%
CN(C)C(=O)N1CCC(C(=O)NCCNc2ncccc2C#N)CC1 | 18.3%
COCC1CCN(CCOc2ccc(C#N)cc2OC)CC1 | 4.11%
CC1c2ncc(COc3cccnc3)n2CCN1Cc1ccco1 (stereo not drawn) | -105%
Cc1cc(C(=O)N2CCC3(C2)CN(c2cccnc2)C(=O)CN3C)[nH]n1 (stereo not drawn) | 5.2%
O=C(NC1CCC2(CCC(=O)N2CC2CC2)CC1)c1cnccn1 (stereo not drawn) | 0.729%
Cc1nc2cc(NC(=O)Cn3ncc(N4CCCC4)cc3=O)ccc2s1 | 2.01%
O=S(=O)(C1CC1)N1CCc2ncc(Cn3cncn3)n2CC1 | 3.62%
CCOc1ccc(CNC2CCCN(c3cccnn3)C2)cc1OC (stereo not drawn) | -3.92%
CCc1nc(N2CCOCC2)ncc1C(=O)NC(c1cccs1)C(C)C (stereo not drawn) | 12.3%
CCc1nc(C)sc1CN1CC[C@@](O)(CCOC)[C@H](C)C1 | -1.18%

Structure (SMILES) | cytotoxicity at 10 µM
CCc1nc(C2CCCN2C(=O)c2nc(C)n3ccccc23)no1 (stereo not drawn) | 1.85%
Cc1nc(C)n(CC2CCCN(Cc3ccc(C(N)=O)cc3)C2)n1 (stereo not drawn) | 0.818%
c1ccc(OCCCN2CCOC(CNc3cccnn3)C2)cc1 (stereo not drawn) | -0.906%
Cc1nc(NCC2CCOCC2)cc(C2CCN2S(C)(=O)=O)n1 (stereo not drawn) | 2.58%
CC1(c2[nH]ncc2C(N)=O)CCN(c2ncccn2)CC1 | 0.462%
CCC(C)(CC(=O)OC)NCc1nc(C)no1 (stereo not drawn) | -5.69%
CCn1cnnc1CN(C)C(=O)C1CCC(=O)N(CC2CCCCC2)C1 (stereo not drawn) | -1.33%
O=C(NCCCNc1ccccc1)c1scnc1Cl | 1.83%
CC(C)NC(=O)[C@@H]1CCO[C@@H]2CCN(c3ncccn3)C[C@@H]21 | 7.92%
CCOc1cccc(C(=O)NCCC(=O)Nc2ccncc2)c1 | 2.37%
NC(=O)CN1CCCN(C(=O)CCOc2ccccc2Cl)CC1 | -6.73%
CC1=Nc2c(c(O)nn2C(C)C)C(c2cnn(C)c2)S1 (stereo not drawn) | 10.8%
c1ccc(OC[C@]23COC[C@H]2CN(Cc2ccoc2)C3)nc1 | -8.63%
O=C(C1CCCO1)N1CCC(n2cc(-c3ccc(F)cc3)nn2)CC1 (stereo not drawn) | -1.41%
CCN1CCn2c(C)cnc2C12CCN(C(=O)c1ccc(Cl)cc1)CC2 | 1.22%
CCc1cc(N(C)CCc2c(C)n[nH]c2C)ncn1 | -4.45%
CCOc1cccc(C(=O)N2CCCn3nc(CCC(=O)O)cc3C2)c1 | -3.43%
CCC1=N[C@@]2(CC[C@@H]3CN(S(=O)(=O)CC)C[C@@H]32)C(=O)N1CCOC | -0.211%
Cc1ccc(N2CCN(C(=O)CCc3ccc(O)cc3)CC2=O)cc1 | -2.36%
COc1cc(NC(=O)c2cscn2)ncn1 | 3.12%
CC(C)NC(=O)C1CN(C(=O)N(C)C)CC12CCOCC2 (stereo not drawn) | -110%
